The list is not random: actives were taken first. Their share in the collection is about 4.6%.
OX1R antag-1: blocks the human orexin 1 receptor | CHO/OX1R cells, Fluo-8 calcium fluorescence, orexin A | 0.43% of 330,000 active | O43613 | inhibition, % at 5 µM;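 active means inhibition above its plate's threshold, mean inhibition of all tested compounds on the plate plus 3 SD, cut at about 37% in these data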;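 further: 0% = orexin A challenge wells and 100% = SB-334867-A antagonist wells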
TAAR1 antagonist: human TAAR1 antagonism; Q96RJ0; CHO RD-HGA16 TAAR1, Fluo-8 calcium fluorescence, antagonist; inhibition, % at 3 µM; 1.5% of 360,000 active;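 active means inhibition above a per-plate cutoff, the mean inhibition of test compounds on that plate plus 3 SD, cut at about 49% in these data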;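 further: 0% = DMSO plus EC80 beta-PEA response and 100% = DMSO alone without agonist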
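Material: RD-HGA16 CHO cells with stable hTAAR1 and Gα16; Dosing: single nominal final test compound concentration of 3 µM; Schedule: seeding 17-24 h prior, 75-min 37 °C, 30-min RT dye loading; Detection: kinetic Fluo-8 calcium fluorescence measurement; Measure: % inhibition from peak post-agonist over basal fluorescence ratio; Benchmarks: vehicle and agonist controls.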
CHO parental Ca: counter-screen: ATP calcium response change in parental CHO cells. 0.63% of 330,000 active. parental CHO-K1, ATP-induced calcium, Fluo-8 fluorescence. inhibition, % at 5.6 µM;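 active means inhibition above that plate's mean sample inhibition plus 3 SD, cut at about 26% in these data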;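 further: 0% = ATP-challenged DMSO wells and 100% = DMSO wells without ATP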
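Test system: parental CHO cells; detection: calcium-sensitive Fluo-8 fluorescence; evaluation: percent inhibition of calcium signal; also added: ATP as calcium-mobilizing challenge; repeats: one well per compound; control set: ATP-challenged DMSO wells low, unchallenged DMSO wells high; compound: single nominal dose of 5.6 µM per compound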
OX1R antag-2: OX1R (human) antagonism. 1.8% of 330,000 active. OX1R-expressing cells, FRET antagonist read-out. O43613. AID 485270. inhibition, % at 6.6 µM; in the data active means inhibition mostly above about 38%, no sharp cut-off; inactive means mostly below about 40%;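 further: 0% = agonist challenge alone and 100% = reference antagonist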
GPR7 antag: antagonists of human GPR7 (neuropeptides B/W receptor 1) | P48145 | GPR7-expressing cells, fluorescence antagonist assay | inhibition, % at 4.4 µM | 1.1% of 290,000 active; in the data active means inhibition above about 16%, passing the limit was not always enough;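 further: cells stimulated with the agonist NPW; 0% = agonist with vehicle and 100% = vehicle without agonist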
Target sequence (P48145 whole entry, looked up): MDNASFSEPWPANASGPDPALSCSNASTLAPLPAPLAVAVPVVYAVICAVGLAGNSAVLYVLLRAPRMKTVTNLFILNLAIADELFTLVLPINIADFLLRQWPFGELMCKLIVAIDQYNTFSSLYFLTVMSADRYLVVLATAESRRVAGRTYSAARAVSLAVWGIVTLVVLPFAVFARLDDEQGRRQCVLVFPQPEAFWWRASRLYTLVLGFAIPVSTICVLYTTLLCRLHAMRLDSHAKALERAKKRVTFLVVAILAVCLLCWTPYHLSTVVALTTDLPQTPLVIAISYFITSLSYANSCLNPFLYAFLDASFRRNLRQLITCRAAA
TAAR1 agonist: agonists of human TAAR1 | 0.99% of 360,000 active | CHO RD-HGA16 TAAR1, Fluo-8 calcium fluorescence; vehicle wells 0%, saturating PEA agonist 100% | Q96RJ0 | activation, % at 3 µM;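 active means activation above the mean activation of all test compounds in the run plus 3 SD, cut at about 38% in these data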
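Test system: RD-HGA16 (CHO) cells co-expressing Gα16 and hTAAR1 / Benchmarks: DMSO vehicle as 0%, PEA at EC100 as 100% / Repeats: no replicates (n 1) / Measure: % activation from peak over basal fluorescence ratio, DMSO-to-PEA scaled / Timing: 17-24 h plating, Fluo-8 75 min 37 °C, 30 min RT / Technique: kinetic Fluo-8 calcium fluorescence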
TAAR1 nonsel count: nonselective antagonist in TAAR1 antagonist counter-screen; shares compounds with TAAR1 antagonist; counterscreen cell line, calcium fluorescence, antagonist mode; inhibition, % at 3 µM; 77% of 2,400 active; in the data active means inhibition above about 22%;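 further: CHO-Ga16 host cells stimulated with ATP at an EC80 level; 0% = agonist EC80 plus vehicle and 100% = vehicle without agonist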
TAAR1 ant conf: human TAAR1 antagonism, confirmed; shares compounds with TAAR1 antagonist; TAAR1-expressing cells, fluorescence antagonist read-out; inhibition, % at 3 µM; 40% of 2,400 active; AID 651785; in the data active means inhibition above about 49%;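 further: CHO-Ga16 host cells challenged with agonist PEA near its EC80; 0% = agonist at EC80 plus vehicle and 100% = vehicle with no agonist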
Ga16 ag counter: nonselective Ga16 agonist in TAAR1 antagonist counter-screen; AID 651953; shares compounds with TAAR1 antagonist; activation, % at 3 µM; 18% of 2,400 active; Ga16-expressing cells, calcium fluorescence, agonist counterscreen; in the data active means activation above about 12%;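 further: 0% = vehicle wells and 100% = saturating stimulus response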
TAAR1 ag counter: counter-screen for human TAAR1 antagonists: TAAR1 agonists. shares compounds with TAAR1 antagonist. hTAAR1 cell line, fluorescence activation, agonist mode. activation, % at 3 µM. 2% of 2,400 active; in the data active means activation above about 37%;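 further: CHO cells stably expressing TAAR1 with calcium dye readout; 0% = DMSO vehicle and 100% = full agonist response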
An asterisk follows results filed as active; / = no result shown.

SMILES	OX1R antag-1	TAAR1 antagonist	CHO parental Ca	OX1R antag-2	GPR7 antag	TAAR1 agonist	TAAR1 nonsel count	TAAR1 ant conf	Ga16 ag counter	TAAR1 ag counter
O=C(NCCCCc1ccccc1)c1cccc(NC(=O)C2CCCC2)c1	/	64*	/	/	/	9	25*	42	10	12
COc1ccc(Cl)cc1NC(=O)C(OC)c1ccccc1 (configuration not stated)	-15	-5	15	7	5	3	/	/	/	/
CN1CCc2nc3ccccc3c(C(=O)OCC(=O)N(CCC#N)c3ccccc3)c2C1	-39	51*	-17	37	-1	17	23*	47	8	10
O=C(OCn1ncc(Br)c(Br)c1=O)c1ccccc1Cl	2	/	-3	35	20	/	/	/	/	/
O=C(C[C@@H]1CC[C@@H]2[C@H](COC[C@H](O)CN2C(=O)Nc2ccc(F)cc2)O1)NCCc1ccncc1	/	-20	/	/	/	2	/	/	/	/
CCOc1ccccc1OCCCOc1ccc([N+](=O)[O-])cc1Cl	-5	30	14	29	-11	8	/	/	/	/
O=C1/C(=C/Nc2cccc([N+](=O)[O-])c2)CCc2ccccc21	-42	51*	-26	11	-9	0	13	24	1	-5
CC(C)N1CC(O)=C(c2nc3ccccc3[nH]2)C1=N	-5	11	4	5	12	0	/	/	/	/
CCCCNc1cnn(-c2ccccc2)c(=O)c1Cl	-24	0	0	19	8	9	/	/	/	/
COC(=O)c1ccc(/C=C(\C#N)c2ccccn2)cc1	-23	4	-12	45	2	15	/	/	/	/
Fc1cccc(-c2c(-c3ccccc3)ncc3cc(F)ccc23)c1	-25	72*	-31	6	/	23	11	23	7	12
O=C1NC[C@@H](c2ccccc2)OC(=O)[C@H](Cc2ccc(F)cc2)C/C=C\C[C@@H]1CC(=O)N(CCO)Cc1ccccc1	0	67*	3	2	/	27	20	44	9	7
CCCCCc1c(-c2ccccc2F)ncn1CCc1ccccc1OC	/	60*	/	/	/	18	39*	59*	21*	48*
COc1ccc(/C=C2\SC(=S)N(NS(=O)(=O)c3ccc(C)cc3)C2=O)c(OC)c1	-13	68*	12	60*	3	16	16	33	8	5
O=C(N[C@H](C(=O)N1CCC[C@H]1C(=O)NCCc1ccccc1Cl)c1ccccc1)C1CC1	/	12	/	/	/	37	/	/	/	/
O=C(Nc1ccc(Cc2ccncc2)cc1)c1ccc(N2CCOCC2)c([N+](=O)[O-])c1	-19	95*	-4	9	-7	30	33*	52*	14*	16
O=C(Nc1nnc([C@H]2C[C@H](O)[C@@H](CO)O2)s1)c1cccc(OC(F)(F)F)c1	/	3	/	/	/	1	/	/	/	/
COc1ccc(/C=C/C(=O)OCC(=O)N2c3ccccc3CC2C)cc1 (configuration not stated)	/	-17	/	/	/	2	/	/	/	/
CCCCCCCCN1C(=O)[C@@H](CC(=O)N2CCOCC2)C[C@@]2(C(=O)OC)C1=C[C@H](C(C)(C)C)O[C@@H]2C	/	-62	/	/	/	3	/	/	/	/
CCCCCNC(=O)c1nc(-c2c(F)cccc2F)oc1-c1ccccc1	/	-42	/	/	/	-1	/	/	/	/
